Laboratory results published in ChEMBL document CHEMBL4145488, “Structure-based development of an osteoprotegerin-like glycopeptide that blocks RANKL/RANK interactions and reduces ovariectomy-induced bone loss in mice” (Eur J Med Chem, 2018).
The source made the active and inactive calls. The rule behind the calls is not given here. Where a SMILES comes first, the peptide text is derived from it. Bridges are numbered along the chain shown (N, C = ends). Triazole bridges read from a SMILES are 1,4-linked. [ ]: non-standard residue; d: D form. The star is where a group is joined. NH(β-GlcNAc) = CC(=O)N[C@@H]1[C@@H](O)[C@H](O)[C@@H](CO)O[C@H]1N*; Dap(N3) = [N-]=[N+]=NC[C@H](N)C(=O)O; Sec = N[C@@H](C[SeH])C(=O)O; Pra = C#CC[C@H](N)C(=O)O

Tests used:
BMMC [1] = test: Inhibition of RANKL/mCSF-induced osteoclast differentiation in C57BL/6 mouse BMMC assessed as reduction in TRAP-positive multinucleated cells at 30 uM by microscopic method relative to control; type: functional; conditions: C57BL/6, BMMC
BMMC [2] = test: Cytotoxicity against C57BL/6 mouse BMMC up to 100 uM after 48 hrs by CCK8 assay; type: cell-based
Procedure, shortened: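 BMMCs seeded at 1×10^5/mL and grown 24 h, then exposed to peptide at 0, 12.5, 25.0, 50.0 or 100.0 µM for 48 h. CCK-8 solution added for 2 h and absorbance read at 450 nm.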

BMMC [3] = test: Inhibition of RANKL/mCSF-induced osteoclast differentiation in C57BL/6 mouse BMMC assessed as reduction in TRAP-positive multinucleated cells by microscopic method; type: functional, cell-based; conditions: for IC50: C57BL/6, BMMC
[4] = molecular target: T1, Tumor necrosis factor ligand superfamily member 11 (Homo sapiens) (UniProt O14788); test: (§1) Binding affinity to recombinant human sRANKL expressed in Escherichia coli by SPR assay
T1 sequence (whole entry): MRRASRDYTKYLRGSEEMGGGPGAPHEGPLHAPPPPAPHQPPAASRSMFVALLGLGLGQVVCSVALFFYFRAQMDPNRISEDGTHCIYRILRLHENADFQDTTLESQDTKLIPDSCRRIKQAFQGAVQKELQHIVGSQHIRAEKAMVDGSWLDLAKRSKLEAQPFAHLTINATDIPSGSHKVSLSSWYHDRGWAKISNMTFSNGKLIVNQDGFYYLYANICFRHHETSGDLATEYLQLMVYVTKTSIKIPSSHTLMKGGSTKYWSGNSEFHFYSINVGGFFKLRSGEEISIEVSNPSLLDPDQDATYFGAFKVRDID
Procedure, shortened: (§2)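 SPR at 25 °C with recombinant sRANKL immobilized on a CM5 dextran chip at about 3500 RU. Surfaces regenerated between cycles with Gly-HCl at pH 2.5. kon, koff and Kd taken from kinetic fitting of the sensorgrams.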

[5] = molecular target: T2, Tumor necrosis factor ligand superfamily member 11 (Homo sapiens, UniProt O14788); test: as §1; procedure, shortened: as §2
T2 sequence (O14788 whole entry): T1 sequence (whole entry)

[6] = molecular target: T1, Tumor necrosis factor ligand superfamily member 11 (Homo sapiens); test: Binding affinity to recombinant human sRANKL expressed in Escherichia coli assessed as association constant by SPR assay; procedure, shortened: as §2
[7] = molecular target: T1, Tumor necrosis factor ligand superfamily member 11 (Homo sapiens); test: Binding affinity to recombinant human sRANKL expressed in Escherichia coli assessed as dissociation constant by SPR assay; procedure, shortened: as §2
[8] = molecular target: Tumor necrosis factor ligand superfamily member 11/11A (Mus musculus) (UniProt O35235+O35305); test: Inhibition of RANKL/RANK protein-protein interaction in mouse RAW264.7 cells assessed as reduction in RANKL-stimulated NF-kB signaling pathway activation by measuring decrease in IkBalpha phosphorylation after 2 hrs by immunoblot assay; type: cell-based
Tumor necrosis factor ligand superfamily member 11/11A (Mus musculus), sequence (O35235 139-316 limits assumed): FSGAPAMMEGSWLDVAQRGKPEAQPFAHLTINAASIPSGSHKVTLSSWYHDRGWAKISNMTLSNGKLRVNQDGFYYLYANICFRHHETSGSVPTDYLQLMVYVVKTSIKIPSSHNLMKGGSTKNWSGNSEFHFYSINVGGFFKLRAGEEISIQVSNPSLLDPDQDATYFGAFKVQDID
Tumor necrosis factor ligand superfamily member 11/11A (Mus musculus), sequence (O35305 31-625 partner limits assumed): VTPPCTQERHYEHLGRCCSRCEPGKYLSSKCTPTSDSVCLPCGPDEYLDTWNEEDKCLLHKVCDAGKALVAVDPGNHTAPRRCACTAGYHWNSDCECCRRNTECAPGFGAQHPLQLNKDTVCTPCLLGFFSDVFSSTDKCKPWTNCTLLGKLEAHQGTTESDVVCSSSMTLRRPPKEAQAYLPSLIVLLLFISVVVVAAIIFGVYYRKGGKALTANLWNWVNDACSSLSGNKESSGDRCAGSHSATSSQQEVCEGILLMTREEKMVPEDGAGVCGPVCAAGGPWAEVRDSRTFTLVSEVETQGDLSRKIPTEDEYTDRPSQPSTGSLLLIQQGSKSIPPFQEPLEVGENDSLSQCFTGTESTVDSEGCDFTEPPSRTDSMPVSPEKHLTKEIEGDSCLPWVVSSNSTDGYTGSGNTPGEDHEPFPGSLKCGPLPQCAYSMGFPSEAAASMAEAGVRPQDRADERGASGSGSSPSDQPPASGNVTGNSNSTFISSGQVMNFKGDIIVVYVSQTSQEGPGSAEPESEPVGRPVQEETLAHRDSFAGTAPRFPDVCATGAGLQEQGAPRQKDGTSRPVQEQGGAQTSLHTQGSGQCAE
Procedure, shortened: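 RAW264.7 cells (1×10^5/well) cultured 12 h, pretreated with or without peptide for 2 h, then stimulated with 300 ng/mL sRANKL for the indicated periods. Lysates (20 µg) run on SDS-PAGE and blotted for phospho-IκBα, IκBα and ERK2; ECL detection.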

[9] = Drug metabolism assessed as alpha-chymotrypsin (unknown origin)-mediated compound degradation by measuring parent compound remaining after 8 hrs by HPLC analysis; type: ADME; conditions: human, read-out: Stability
Procedure, shortened: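 Peptide exposed to α-chymotrypsin; percent residual peptide tracked by HPLC. Mean ± SEM of duplicate independent experiments.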

Mus musculus [10] = test: Inhibition of ovariectomy-induced trabecular bone loss in C57BL/6 mouse distal femur bone at 20 mg/kg/day, ip after 6 weeks by H and E staining based microscopic method; type: functional, organism-based
Procedure, shortened: (§3)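 Female C57BL/6 mice, 6 weeks old, ovariectomized, six per group; 20.0 mg/kg i.p. daily in saline, or saline, for 6 weeks. Femurs fixed in 4 % paraformaldehyde for 4 days and decalcified in 10% EDTA for 2 weeks. 4 µm paraffin sections of the metaphysis stained with H&E (trabecular area) or TRAP (osteoclasts counted).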

Mus musculus [11] = test: Inhibition of ovariectomy-induced trabecular bone loss in C57BL/6 mouse assessed as reduction in TRAP-positive multinucleated cells in distal femur bone at 20 mg/kg/day, ip after 6 weeks by microscopic method; type: functional, organism-based; procedure, shortened: as §3
Mus musculus [12] = test: Inhibition of ovariectomy-induced trabecular bone loss in C57BL/6 mouse distal femur bone assessed as increase in bone volume expressed per unit total volume at 20 mg/kg/day, ip after 6 weeks by micro-CT analysis; type: functional, organism-based
Procedure, shortened: (§4)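 Female C57BL/6 mice, 6 weeks old, ovariectomized, six per group; 20.0 mg/kg i.p. daily in saline, or saline vehicle, for 6 weeks. Femurs then scanned by micro-CT for BMD, Tb.N and BS/TV, with 2D/3D reconstruction.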

Mus musculus [13] = test: Inhibition of ovariectomy-induced trabecular bone loss in C57BL/6 mouse distal femur bone assessed as increase in bone surface area expressed per unit total volume at 20 mg/kg/day, ip after 6 weeks by micro-CT analysis; type: functional, organism-based; procedure, shortened: as §4
Mus musculus [14] = test: Inhibition of ovariectomy-induced trabecular bone loss in C57BL/6 mouse distal femur bone assessed as increase in trabecular number at 20 mg/kg/day, ip after 6 weeks by micro-CT analysis; type: functional, organism-based; procedure, shortened: as §4
Mus musculus [15] = test: Inhibition of ovariectomy-induced trabecular bone loss in C57BL/6 mouse distal femur bone assessed as increase in bone mineral density at 20 mg/kg/day, ip after 6 weeks by micro-CT analysis; type: functional, organism-based; procedure, shortened: as §4
Mus musculus [16] = test: Inhibition of osteoclastogenesis in ovariectomized C57BL/6 mouse assessed as decrease in serum IL-6 level at 20 mg/kg/day, ip after 6 weeks by ELISA; type: functional, organism-based
Procedure, shortened: (§5)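 Female C57BL/6 mice, 6 weeks old, ovariectomized; six per group (sham, OVX with saline, OVX with peptide). Peptide given at 20.0 mg/kg i.p. daily in saline for 6 weeks. Blood centrifuged and serum stored at -80 °C; IL-6, TRAcp5B, CTX-1 and TNF-α measured by ELISA kits.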

Mus musculus [17] = test: Inhibition of osteoclastogenesis in ovariectomized C57BL/6 mouse assessed as decrease in serum TNFalpha level at 20 mg/kg/day, ip after 6 weeks by ELISA; type: functional, organism-based; procedure, shortened: as §5
Mus musculus [18] = test: Inhibition of osteoclastogenesis in ovariectomized C57BL/6 mouse assessed as decrease in serum CTX-1 level at 20 mg/kg/day, ip after 6 weeks by ELISA; type: functional, organism-based; procedure, shortened: as §5
Mus musculus [19] = test: Inhibition of osteoclastogenesis in ovariectomized C57BL/6 mouse assessed as decrease in serum TRAcp5B level at 20 mg/kg/day, ip after 6 weeks by ELISA; type: functional, organism-based; procedure, shortened: as §5

Which results are given for `CC[C@H](C)[C@@H]1NC(=O)[C@H](CCC(=O)O)NC(=O)[C@H](CC(C)C)NC(=O)[C@H](Cc2ccc(O)cc2)NC(=O)[C@H](CCCNC(=N)N)NC(=O)CNC(=O)[C@H](CCC(=O)O)NC(=O)[C@H](CCCCN)NC(=O)[C@@H](NC(C)=O)Cc2cn(nn2)C[C@@H](C(=O)N[C@@H](CC(C)C)C(N)=O)NC(=O)[C@H](Cc2ccccc2)NC(=O)[C@H](CCC(=O)O)NC1=O` (Ac-[Pra]KEGRYLEIEF[Dap(N3)]L-NH2; triazole 1-12)?
inhibition at 30 µM (BMMC [1]): 42.1%; Activity (BMMC [2]): Non-Toxic

With `CC[C@H](C)[C@@H]1NC(=O)[C@H](CCC(=O)O)NC(=O)[C@H](CC(C)C)NC(=O)[C@H](Cc2ccc(O)cc2)NC(=O)[C@H](CCCNC(=N)N)NC(=O)CNC(=O)[C@H](CCC(=O)O)NC(=O)[C@H](CCCCN)NC(=O)[C@@H](NC(=O)[C@H](CC(=O)N[C@@H]2O[C@H](CO)[C@@H](O)[C@H](O)[C@H]2NC(C)=O)NC(C)=O)CSSC[C@@H](C(=O)N[C@@H](CC(C)C)C(N)=O)NC(=O)[C@H](Cc2ccccc2)NC(=O)[C@H](CCC(=O)O)NC1=O` (Ac-D(NH(β-GlcNAc))CKEGRYLEIEFCL-NH2; disulfide 2-13) as the molecule, how does the inhibition at 30 µM (BMMC [1]) read?
The inhibition at 30 µM was 58.2%.

What about the inhibition (BMMC [3]) of the same molecule?
The inhibition was “Dose-dependent effect”.

And the IC50 (BMMC [3])?
The IC50 was 28.5 µM.

And the Activity (BMMC [2])?
Its Activity is “Non-Toxic”.

And the Activity [4]?
Its Activity is “Dose-dependent effect”.

What about the Kd [5] of the same molecule?
The Kd was 4.54 µM.

And the Kapp [6]?
Its Kapp is 609 M⁻¹ s⁻¹.

And the Kapp [7]?
Its Kapp is 0.0027 s⁻¹.

And the inhibition [8]?
Its inhibition is “Active”.

And the remaining at 8 h [9]?
Its remaining at 8 h is greater than 60.7%.

What about the inhibition (Mus musculus [10]) of the same molecule?
Its inhibition is “Active”.

And the inhibition (Mus musculus [11])?
Its inhibition is “Active”.

And the inhibition (Mus musculus [12])?
Its inhibition is “Active”.

And the inhibition (Mus musculus [13])?
Its inhibition is “Active”.

And the inhibition (Mus musculus [14])?
The inhibition was “Active”.

What about the inhibition (Mus musculus [15]) of the same molecule?
Its inhibition is “Active”.

What about the inhibition (Mus musculus [16]) of the same molecule?
The inhibition was “Active”.

And the inhibition (Mus musculus [17])?
The inhibition was “Active”.

What about the inhibition (Mus musculus [18]) of the same molecule?
Its inhibition is “Active”.

And the inhibition (Mus musculus [19])?
The inhibition was “Active”.

Which inhibition at 30 µM (BMMC [1]) does the source give for `CC[C@H](C)[C@H](NC(=O)[C@H](CC(C)C)NC(=O)[C@H](Cc1ccc(O)cc1)NC(=O)[C@@H]1CSSC[C@H](NC(=O)[C@@H](N)Cc2ccc(O)cc2)C(=O)N[C@@H](CCC(=O)O)C(=O)N[C@@H]([C@@H](C)CC)C(=O)N[C@@H](CCC(=O)O)C(=O)N[C@@H](Cc2ccccc2)C(=O)N1)C(=O)N[C@@H](CCCNC(=N)N)C(=O)O` (H-YCEIEFCYLIR-OH; disulfide 2-7) here?
Its inhibition at 30 µM is 55.6%.

What about the IC50 (BMMC [3]) of the same molecule?
The IC50 was 25.3 µM.

What about the Kd [5] of the same molecule?
The Kd was 2.75 µM.

What about the Kapp [6] of the same molecule?
Its Kapp is 496 M⁻¹ s⁻¹.

And the Kapp [7]?
Its Kapp is 0.0013 s⁻¹.

What does the source list for `CC[C@H](C)[C@@H]1NC(=O)[C@H](CCC(=O)O)NC(=O)[C@H](CC(C)C)NC(=O)[C@H](Cc2ccc(O)cc2)NC(=O)[C@H](CCCNC(=N)N)NC(=O)CNC(=O)[C@H](CCC(=O)O)NC(=O)[C@H](CCCCN)NC(=O)[C@@H](NC(C)=O)CSSC[C@@H](C(=O)N[C@@H](CC(C)C)C(N)=O)NC(=O)[C@H](Cc2ccccc2)NC(=O)[C@H](CCC(=O)O)NC1=O` (Ac-CKEGRYLEIEFCL-NH2; disulfide 1-12)?
inhibition at 30 µM (BMMC [1]): 24.4%; Activity (BMMC [2]): Non-Toxic; Kd [5]: 30.9 µM; Kapp [6]: 212 M⁻¹ s⁻¹; Kapp [7]: 0.0065 s⁻¹; remaining at 8 h [9]: 38.5%

For `CC[C@H](C)[C@@H]1NC(=O)[C@H](CCC(=O)O)NC(=O)[C@H](CC(C)C)NC(=O)[C@H](Cc2ccc(O)cc2)NC(=O)[C@H](CCCNC(=N)N)NC(=O)CNC(=O)[C@H](CCC(=O)O)NC(=O)[C@H](CCCCN)NC(=O)[C@@H](NC(C)=O)C[Se][Se]C[C@@H](C(=O)N[C@@H](CC(C)C)C(N)=O)NC(=O)[C@H](Cc2ccccc2)NC(=O)[C@H](CCC(=O)O)NC1=O` (Ac-[Sec]KEGRYLEIEF[Sec]L-NH2; diselenide 1-12), which inhibition at 30 µM (BMMC [1]) is on record?
The inhibition at 30 µM was 40.6%.

What about the Activity (BMMC [2]) of the same molecule?
Its Activity is “Non-Toxic”.
